Source: ChEMBL document CHEMBL1139333, “Search for new pharmacophores for antimalarial activity. Part I: synthesis and antimalarial activity of new 2-methyl-6-ureido-4-quinolinamides” (Bioorg Med Chem, 2009)
In brackets after ≈: the same amount, converted by molar mass.

Experiments:
Plasmodium falciparum [1] = assay: Antimalarial effect as schizonticidal activity against chloroquine-sensitive Plasmodium falciparum 3D7 after 40 hrs; settings: 3D7, 40 h
Plasmodium falciparum [2] = assay: Antimalarial activity against chloroquine-sensitive Plasmodium falciparum 3D7 infected erythrocytes after 72 hrs by MSF assay; settings: 3D7, 72 h
[3] = Selectivity index, ratio of CC50 for african green monkey (Cercopithecus aethiops) Vero cells to IC50 for Plasmodium falciparum 3D7; assay type: functional
Plasmodium yoelii [4] = assay: Antimalarial activity as parasitaemia after 28 days against chloroquine-resistant Plasmodium yoelii N67 infected Swiss mice (Mus musculus) at 50 mg/kg peroral dose over 4 days; assay type: functional; settings: route oral
How it was run: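 Swiss mice (25 g, either sex, n=5) infected on day 0 with 1 × 10⁶ P. yoelii N67 chloroquine-resistant parasitized cells. Test compounds were given orally as an aqueous suspension at 50 mg/kg from day 0 to 3; vehicle controls were run alongside. Parasitaemia was counted on tail-vein thin smears on days 4, 7, 14, 21 and 28, or until death.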

Plasmodium yoelii [5] = assay: Antimalarial activity as parasitaemia after 28 days against chloroquine-resistant Plasmodium yoelii N67 infected Swiss mice (Mus musculus) at 50 mg/kg peroral dose over 7 days; assay type: functional; settings: route oral

| SMILES | MIC (Plasmodium falciparum [1]) [µg/mL] | IC50 (Plasmodium falciparum [2]) [µg/mL] | other results |
| --- | --- | --- | --- |
| Cc1cc(NC(=O)c2ccccc2)c2cc(NC(=O)Nc3cccc(Cl)c3)ccc2n1 | 50 (≈ 116 µM) |  |  |
| Cc1cc(NC(=O)c2cccc(Cl)c2)c2cc(NC(=O)Nc3cccc(Cl)c3C)ccc2n1 | 1 (≈ 2.09 µM) | 0.034 (≈ 0.0709 µM) | Selectivity Index [3]: 184.5 |
| Cc1cc(NC(=O)c2ccccc2)c2cc(NC(=O)Nc3ccc(F)cc3)ccc2n1 | 10 (≈ 24.1 µM) |  |  |
| Cc1cc(NC(=O)c2ccccc2Cl)c2cc(NC(=O)Nc3ccc(Cl)cc3)ccc2n1 | 2 (≈ 4.3 µM) |  |  |
| Cc1cc(NC(=O)c2ccccc2)c2cc(NC(=O)Nc3cccc(F)c3)ccc2n1 | 10 (≈ 24.1 µM) |  |  |
| CC(=O)c1ccc(NC(=O)Nc2ccc3nc(C)cc(NC(=O)c4ccccc4)c3c2)cc1 | 50 (≈ 114 µM) |  |  |
| Cc1cc(NC(=O)CN2CCN(C)CC2)c2cc(NC(=O)Nc3cccc(F)c3)ccc2n1 | 10 (≈ 22.2 µM) |  |  |
| CCN1CCN(CC(=O)Nc2cc(C)nc3ccc(NC(=O)Nc4cccc(C(F)(F)F)c4)cc23)CC1 | 0.5 (≈ 0.972 µM) | 0.028 (≈ 0.0544 µM) |  |
| CC(=O)c1ccc(NC(=O)Nc2ccc3nc(C)cc(NC(=O)c4ccco4)c3c2)cc1 | 10 (≈ 23.3 µM) |  |  |
| Cc1cc(NC(=O)CN2CCN(C)CC2)c2cc(NC(=O)Nc3ccc(F)cc3)ccc2n1 | 2 (≈ 4.44 µM) |  |  |
| Cc1cc(NC(=O)CN2CCCCC2)c2cc(NC(=O)Nc3cccc(C(F)(F)F)c3)ccc2n1 | 0.25 (≈ 0.515 µM) | 0.0335 (≈ 0.069 µM) | Selectivity Index [3]: 214.3 |
| CC(=O)Nc1cc(C)nc2ccc(NC(=O)Nc3ccc(C(C)=O)cc3)cc12 | 10 (≈ 26.6 µM) |  |  |
| Cc1cc(NC(=O)c2cccc(Cl)c2)c2cc(NC(=O)Nc3ccc(F)c(Cl)c3)ccc2n1 |  | 0.0682 (≈ 0.141 µM) | Activity (Plasmodium yoelii [4]): 3.76%; Activity (Plasmodium yoelii [5]): 15.5%; Selectivity Index [3]: 125.6 |
| Cc1cc(NC(=O)c2cccc(Cl)c2)c2cc(NC(=O)Nc3ccc(Cl)c(Cl)c3)ccc2n1 | 10 (≈ 20 µM) |  |  |
| CC(=O)c1cccc(NC(=O)Nc2ccc3nc(C)cc(NC(=O)CN4CCN(C)CC4)c3c2)c1 | 0.5 (≈ 1.05 µM) | 0.146 (≈ 0.308 µM) | Selectivity Index [3]: 524.5 |
| CC(=O)c1cccc(NC(=O)Nc2ccc3nc(C)cc(NC(=O)CN4CCCCC4)c3c2)c1 |  |  | Selectivity Index [3]: 214.4 |
| CC(=O)Nc1cc(C)nc2ccc(NC(=O)Nc3cc(Cl)cc(Cl)c3)cc12 | 2 (≈ 4.96 µM) |  |  |

| SMILES | MIC (Plasmodium falciparum [1]) [µg/mL] | IC50 (Plasmodium falciparum [2]) [µg/mL] | other results |
| --- | --- | --- | --- |
| CC(=O)c1cccc(NC(=O)Nc2ccc3nc(C)cc(NC(=O)c4cccc(Cl)c4)c3c2)c1 | 10 (≈ 21.1 µM) |  |  |
| Cc1cc(NC(=O)c2cccc(Cl)c2)c2cc(NC(=O)Nc3cccc(C(F)(F)F)c3)ccc2n1 |  | 0.0099 (≈ 0.0198 µM) | Selectivity Index [3]: 6014.2 |
| Cc1cc(NC(=O)c2ccccc2Cl)c2cc(NC(=O)Nc3ccc(C)c(Cl)c3)ccc2n1 | 1 (≈ 2.09 µM) | 0.0445 (≈ 0.0928 µM) | Activity (Plasmodium yoelii [4]): 2.15%; Activity (Plasmodium yoelii [5]): 5.08%; Selectivity Index [3]: 205.1 |
| Cc1cc(NC(=O)c2ccccc2Cl)c2cc(NC(=O)Nc3ccc(F)cc3)ccc2n1 | 50 (≈ 111 µM) |  |  |
| Cc1cc(NC(=O)c2ccccc2)c2cc(NC(=O)Nc3ccc(F)c(Cl)c3)ccc2n1 | 10 (≈ 22.3 µM) |  |  |
| Cc1cc(NC(=O)c2ccccc2Cl)c2cc(NC(=O)Nc3cccc(F)c3)ccc2n1 | 2 (≈ 4.46 µM) |  |  |
| Cc1cc(NC(=O)CN2CCCCC2)c2cc(NC(=O)Nc3cc(Cl)cc(Cl)c3)ccc2n1 | 0.5 (≈ 1.03 µM) | 0.0288 (≈ 0.0592 µM) | Selectivity Index [3]: 396.9 |
| Cc1cc(NC(=O)CN2CCCCC2)c2cc(NC(=O)Nc3ccc(Cl)cc3)ccc2n1 | 0.5 (≈ 1.11 µM) | 0.023 (≈ 0.0509 µM) | Selectivity Index [3]: 64.9 |
| Cc1cc(NC(=O)c2ccccc2Cl)c2cc(NC(=O)Nc3cccc(C(F)(F)F)c3)ccc2n1 | 2 (≈ 4.01 µM) |  |  |
| CCN1CCN(CC(=O)Nc2cc(C)nc3ccc(NC(=O)Nc4ccc(C)c(Cl)c4)cc23)CC1 | 0.5 (≈ 1.01 µM) | 0.0035 (≈ 0.00707 µM) |  |
| CC(=O)Nc1cc(C)nc2ccc(NC(=O)Nc3ccc(C)c(Cl)c3)cc12 | 50 (≈ 131 µM) |  |  |
| Cc1cc(NC(=O)c2ccco2)c2cc(NC(=O)Nc3ccc(Cl)c(C(F)(F)F)c3)ccc2n1 |  | 0.0099 (≈ 0.0203 µM) | Selectivity Index [3]: 713.3 |
| Cc1cc(NC(=O)c2ccccc2)c2cc(NC(=O)Nc3cccc(C(F)(F)F)c3)ccc2n1 | 10 (≈ 21.5 µM) |  |  |
| Cc1cc(NC(=O)c2ccccc2)c2cc(NC(=O)Nc3ccc(C)c(Cl)c3)ccc2n1 | 2 (≈ 4.5 µM) |  |  |
| Cc1cc(NC(=O)c2ccccc2Cl)c2cc(NC(=O)Nc3ccc(F)c(Cl)c3)ccc2n1 | 10 (≈ 20.7 µM) |  |  |
| CC(=O)Nc1cc(C)nc2ccc(NC(=O)Nc3ccc(Cl)cc3)cc12 | 10 (≈ 27.1 µM) |  |  |
| Cc1cc(NC(=O)c2cccc(Cl)c2)c2cc(NC(=O)Nc3ccc(C)c(Cl)c3)ccc2n1 | 10 (≈ 20.9 µM) |  |  |
